This note sets out measurements from ChEMBL document CHEMBL1938279, “Synthesis and evaluation of macrocyclic diarylether heptanoid natural products and their analogs” (Bioorg Med Chem Lett, 2012).

As a reminder, the IC50 is the point on the concentration scale where inhibition reaches its midpoint. Lower therefore signals greater potency in that assay.

The nature of test [1]: Inhibition of NF-kappaB activation in human TNFalpha-stimulated A549 cells preincubated for 2 hrs before TNFalpha challenge measured after 7 hrs post stimulation by luciferase reporter gene assay. Format: cell-based. Summed up: (§1)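 Stable κB-luciferase-expressing A549 cells; NF-κB transcription activity read as luciferase signal; single concentration of 20 μM and dose-response experiments.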
(A reporter such as luciferase makes a cellular process visible.)

In test [2] the test system is A549. As to the kind of experiment: Inhibition of NF-kappaB activation in human TNFalpha-stimulated A549 cells at 20 uM preincubated for 2 hrs before TNFalpha challenge measured after 7 hrs post stimulation by luciferase reporter gene assay. The class given is cell-based. An outline of the steps:
as §1

Test [3] concerns HEK293. As to the kind of experiment: Inhibition of TNFalpha-stimulated IkappaBalpha protein expression in HEK293 cells at 50 uM after 120 mins by Western blot analysis. Format: functional, cell-based. Particulars: Homo sapiens. Summed up:
(§2)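 HEK 293 cells stimulated with TNF-α with or without test agent; IκBα protein levels assessed by Western blotting at set times after stimulation.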
For orientation: A western blot detects proteins with antibodies after separation by electrophoresis.

Test [4] deals with PANC-1. Description: Growth inhibition of human PANC1 cells at 20 uM after 5 days by alamar blue assay. The class given is functional, cell-based. An outline of the steps:
(§3)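 Hs 766T and PANC-1 pancreatic tumour cells given test agent alone or combined with gemcitabine; growth inhibition measured; data representative of three independent experiments, mean ± SD.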
On the technique in general: Alamar Blue is a resazurin reagent that responds to reducing activity.

Test [5] deals with PANC-1. As to the kind of experiment: Potentiation of gemcitabine-induced induction of apoptosis in human PANC1 cells assessed as activation of caspase 3/7 after 48 hrs by caspase-Glo 3 assay. The class given is functional, cell-based. An outline of the steps: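 PANC-1 cells treated with test agent alone or combined with gemcitabine; caspase 3/7 activity read after 48 hr as apoptosis marker; representative of two independent experiments, mean ± SD.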

Test [6] deals with HEK293. Description: Inhibition of TNFalpha-stimulated IkappaBalpha protein expression in HEK293 cells at 50 uM after 30 mins by Western blot analysis. As to conditions: Homo sapiens. The class given is functional, cell-based. An outline of the steps: as §2
Test [7] deals with Hs 766. As to the kind of experiment: Potentiation of gemcitabine-induced cytotoxicity against human Hs766T cells assessed as cell growth inhibition at 20 uM after 5 days by alamar blue assay. Format: functional, cell-based. Summed up:
as §3

In test [8] the test system is PANC-1. As to the kind of experiment: Potentiation of gemcitabine-induced cytotoxicity against human PANC1 cells assessed as cell growth inhibition at 20 uM after 5 days by alamar blue assay. The class given is functional, cell-based. Summed up:
as §3

Test [9] deals with Hs 766. Description: Growth inhibition of human Hs766T cells at 20 uM after 5 days by alamar blue assay. The class given is functional, cell-based. Summed up:
as §3

Test [10] deals with HEK293. As to the kind of experiment: Inhibition of TNFalpha-stimulated IkappaBalpha protein expression in HEK293 cells at 50 uM after 60 mins by Western blot analysis. The class given is functional, cell-based. As to conditions: Homo sapiens. An outline of the steps:
as §2

Activity calls are given as the source filed them. The calls are words filed in the database; no cut-off is given here.

`COc1cc(/C=C/C(=O)CC(=O)/C=C/c2ccc(O)c(OC)c2)ccc1O` [CURCUMIN]: half-maximal inhibition in [1] (IC50) required 20.3 µM.

With `COc1ccc2c(c1OC)C(=O)O[C@@H]2[C@H]1c2c(cc3c(c2OC)OCO3)CCN1C` [NOSCAPINE], the IC50 in test [1] came to 65.2 µM.

In turn, `C=C1C(=O)O[C@@H]2C3O[C@]3(C)CC/C=C(\C)CC[C@@H]12` (some centres undefined) yielded an IC50 in test [1] of 4.7 µM.

Regarding `COc1ccc2cc1Oc1cc(ccc1OC)CCC(=O)CCCC2`, the inhibition result in test [2], in test [3], in [6] and in test [10] was “Active” each time. Besides, the “growth inhibition (GI)” value in [4] and in test [9] was “inactive” throughout. Besides, the outcome in test [5] was Active. In addition, the “growth inhibition (GI)” value in [7] and in [8] was “Active” each time. The compound also yielded an IC50 in test [1] of 14.3 µM.

`COc1cc2ccc1Oc1cc(ccc1OC)CCC(O)CCCC2` (centres undefined) [PLATYCARYNOL]: the IC50 in [1] came to 36.4 µM.
